Experimental data as given in ChEMBL document CHEMBL1149285, “Identification of novel parasitic cysteine protease inhibitors using virtual screening. 1. The ChemBridge database” (J Med Chem, 2004).
Calls of active or inactive are those of the source. No cut-off for these calls is given here.

What was measured:
Plasmodium falciparum [1] = assay: Antiplasmodial activity against chloroquine-sensitive Plasmodium falciparum D6 after 48 hrs as LDH reporter activity; format: functional, organism-based; details: D6, 48 h
Procedure, shortened: (§1)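 Asynchronous P. falciparum cultures (2% hematocrit, 2% parasitemia) were exposed to compound dilutions prepared in DMSO. They were incubated 48 h at 37 °C in a humidified chamber under 90% N2, 5% CO2, 5% O2. Growth was read as parasite lactate dehydrogenase activity using Malstat reagent. Medium-only and erythrocyte-only wells were included, with chloroquine and artemisinin as positive and DMSO as negative controls.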

Plasmodium falciparum [2] = assay: Antiplasmodial activity against chloroquine-resistant Plasmodium falciparum W2 as LDH activity after 48 hrs; format: functional, organism-based; details: W2, 48 h; procedure, shortened: as §1
Vero = assay: Cytotoxicity against Vero cells at 23.8 ug/mL by Neutral red assay; format: cell-based; details: chlorocebus sabaeus
Procedure, shortened: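 VERO monkey kidney […] exposed to compounds alongside the antiparasitic assays, viability by Neutral Red uptake; highest concentration tested 23.8 μg/mL; IC50 computed from growth inhibition curve.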

[3] = target: T1, Cysteine protease falcipain-3 (Plasmodium falciparum, UniProt Q9NBA7); assay: Inhibition of Plasmodium falciparum recombinant falcipain-3
T1 sequence (Q9NBA7 whole entry): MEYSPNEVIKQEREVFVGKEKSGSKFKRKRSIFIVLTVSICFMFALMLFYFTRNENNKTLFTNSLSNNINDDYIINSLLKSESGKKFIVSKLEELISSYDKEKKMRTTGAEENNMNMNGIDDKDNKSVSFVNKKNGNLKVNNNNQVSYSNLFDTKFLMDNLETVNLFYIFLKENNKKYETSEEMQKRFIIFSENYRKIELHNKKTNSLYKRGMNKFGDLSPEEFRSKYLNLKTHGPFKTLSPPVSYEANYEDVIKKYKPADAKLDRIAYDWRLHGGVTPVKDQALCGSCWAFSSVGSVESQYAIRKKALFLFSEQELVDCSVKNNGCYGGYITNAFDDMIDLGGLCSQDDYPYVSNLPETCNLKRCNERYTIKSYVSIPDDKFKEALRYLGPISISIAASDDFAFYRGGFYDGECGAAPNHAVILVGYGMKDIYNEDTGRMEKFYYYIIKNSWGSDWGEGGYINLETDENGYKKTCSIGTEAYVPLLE
Procedure, shortened: (§2)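 Equal amounts of recombinant enzyme preincubated 30 min at room temperature with serial inhibitor dilutions from DMSO stocks (DMSO at most 1% in assay) in 100 mM sodium acetate pH 5.5, 10 mM dithiothreitol. Z-Leu-Arg-AMC then added to 25 μM final; fluorescence followed 15 min at room temperature. IC50 taken from percent activity versus concentration plots.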

Leishmania donovani = assay: Antileishmanial activity against Leishmania donovani promastigotes after 72 hrs by Alamar blue assay; format: functional, organism-based
Procedure, shortened: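 L. donovani promastigote culture at 2 × 10⁶ cells/mL given diluted compounds, incubated 72 h at 26 °C; growth read by Alamar blue. Pentamidine and amphotericin B as reference agents; IC50 computed from growth inhibition curve.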

Falcipain 2 = target: T2, Falcipain 2 (Plasmodium falciparum, UniProt Q9N6S8); assay: Inhibition of Plasmodium falciparum recombinant falcipain-2; procedure, shortened: as §2
T2 sequence (Q9N6S8 whole entry): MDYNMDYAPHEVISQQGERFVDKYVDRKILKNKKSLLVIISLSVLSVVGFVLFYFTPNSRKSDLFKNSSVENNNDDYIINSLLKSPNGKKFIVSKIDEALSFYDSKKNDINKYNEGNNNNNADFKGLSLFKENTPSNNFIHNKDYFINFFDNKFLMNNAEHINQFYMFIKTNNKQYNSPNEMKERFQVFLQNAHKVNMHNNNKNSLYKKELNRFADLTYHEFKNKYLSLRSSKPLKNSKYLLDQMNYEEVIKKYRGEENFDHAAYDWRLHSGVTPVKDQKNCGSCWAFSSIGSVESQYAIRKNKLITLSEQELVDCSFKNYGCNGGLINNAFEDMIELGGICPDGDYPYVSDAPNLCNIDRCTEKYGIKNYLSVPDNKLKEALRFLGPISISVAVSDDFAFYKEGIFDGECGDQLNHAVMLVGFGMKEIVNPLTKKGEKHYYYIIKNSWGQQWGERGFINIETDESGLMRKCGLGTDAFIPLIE

[4] = target: T3, Cysteine protease (Leishmania donovani) (UniProt Q95WR6); assay: Inhibition of Leishmania donovani cysteine protease
T3 sequence (whole entry): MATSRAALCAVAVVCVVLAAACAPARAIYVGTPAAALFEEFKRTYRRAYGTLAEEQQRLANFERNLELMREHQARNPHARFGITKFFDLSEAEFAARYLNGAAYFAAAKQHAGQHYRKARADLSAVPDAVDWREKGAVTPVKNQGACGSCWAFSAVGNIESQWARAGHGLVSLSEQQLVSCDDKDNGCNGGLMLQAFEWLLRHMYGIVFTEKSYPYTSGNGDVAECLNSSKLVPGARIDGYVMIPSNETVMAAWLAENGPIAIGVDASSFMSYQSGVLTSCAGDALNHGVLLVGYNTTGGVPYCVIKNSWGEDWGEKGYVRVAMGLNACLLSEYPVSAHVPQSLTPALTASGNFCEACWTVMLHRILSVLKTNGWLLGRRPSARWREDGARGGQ

CCN(CC)CCCC(C)Nc1ccnc2cc(Cl)ccc12 (configuration not stated) [CHLOROQUINE]
EC50 (Plasmodium falciparum [1]): 0.009 µM
EC50 (Plasmodium falciparum [2]): 0.28 µM

O=C(N/N=C/c1ccccc1O)c1cccc(C(=O)N/N=C/c2ccccc2O)n1
Activity (Vero): Non-toxic
IC50 [3]: 10.5 µM
Activity (Leishmania donovani): inactive
EC50 (Plasmodium falciparum [1]): 3.7 µM
IC50 (Falcipain 2): 7 µM
EC50 (Plasmodium falciparum [2]): 6.2 µM
Activity [4]: inactive

CCCc1cc(=O)[nH]c(SCC(=O)Nc2ccccc2)n1
Activity (Vero): Non-toxic
IC50 [3]: > 50 µM
IC50 (Falcipain 2): 59.9 µM

CCOP(=O)(CC(=O)NNC(=O)Nc1cccc2ccccc12)OCC
Activity (Vero): Non-toxic
IC50 [3]: > 50 µM
Activity (Leishmania donovani): inactive
EC50 (Plasmodium falciparum [1]): 52.7 µM
IC50 (Falcipain 2): 53.4 µM
EC50 (Plasmodium falciparum [2]): 40.9 µM
Activity [4]: inactive

OC[C@@H](O)/C=N/Nc1nc(Nc2ccccc2)nc(Nc2ccccc2)n1
Activity (Vero): Non-toxic
IC50 [3]: > 50 µM
IC50 (Leishmania donovani): 1.9 µM
EC50 (Plasmodium falciparum [1]): 2.5 µM
IC50 (Falcipain 2): > 50 µM
EC50 (Plasmodium falciparum [2]): 3.3 µM
Activity [4]: inactive

OC[C@H](O)/C=N/Nc1nc(Nc2ccccc2)nc(N2CCCCC2)n1
Activity (Vero): Non-toxic
IC50 [3]: > 50 µM
IC50 (Leishmania donovani): 3.6 µM
EC50 (Plasmodium falciparum [1]): 4.8 µM
IC50 (Falcipain 2): 54.6 µM
EC50 (Plasmodium falciparum [2]): 5.3 µM
Activity [4]: inactive

COC(=O)c1ccccc1NC(=O)COC(=O)CSc1nc(C)cc(C)n1
Activity (Vero): Non-toxic
IC50 [3]: 12 µM
Activity (Leishmania donovani): inactive
EC50 (Plasmodium falciparum [1]): 61.1 µM
IC50 (Falcipain 2): 6.2 µM
EC50 (Plasmodium falciparum [2]): 61.1 µM
Activity [4]: inactive

CCCS(=O)(=O)N1CCN(S(=O)(=O)c2ccc3ccccc3c2)CC1
Activity (Vero): Non-toxic
IC50 [3]: 29.6 µM
Activity (Leishmania donovani): inactive
EC50 (Plasmodium falciparum [1]): > 62.2 µM
IC50 (Falcipain 2): 12.4 µM
EC50 (Plasmodium falciparum [2]): > 62.2 µM
Activity [4]: inactive

C[C@@H]1CC[C@H]2[C@@H](C)C(=O)O[C@@H]3O[C@@]4(C)CC[C@@H]1[C@]32OO4 [ARTEMISININ]
EC50 (Plasmodium falciparum [1]): 0.012 µM
EC50 (Plasmodium falciparum [2]): 0.017 µM

O=C(CNC(=O)[C@@H]1COc2ccccc2O1)N/N=C/c1cccs1
Activity (Vero): Non-toxic
IC50 [3]: > 50 µM
Activity (Leishmania donovani): inactive
EC50 (Plasmodium falciparum [1]): 68.9 µM
IC50 (Falcipain 2): 26.6 µM
EC50 (Plasmodium falciparum [2]): 68.9 µM
Activity [4]: inactive

Oc1ccc(/C=N/CC/N=C/c2ccc(O)cc2O)c(O)c1
Activity (Vero): Non-toxic
IC50 [3]: > 50 µM
Activity (Leishmania donovani): inactive
EC50 (Plasmodium falciparum [1]): 46.6 µM
IC50 (Falcipain 2): 20.8 µM
EC50 (Plasmodium falciparum [2]): 74.9 µM
Activity [4]: inactive

N=C(N)c1ccc(OCCCCCOc2ccc(C(=N)N)cc2)cc1 [PENTAMIDINE]
IC50 (Leishmania donovani): 2 µM

CC(C)C[C@H](NC(=O)[C@H]1O[C@@H]1C(=O)O)C(=O)NCCCCN=C(N)N [E-64]
IC50 [3]: 0.035 µM
IC50 (Falcipain 2): 0.015 µM

O=C(CSc1ccc2ccccc2n1)N/N=C/c1ccc(O)cc1O
Activity (Vero): Non-toxic
IC50 [3]: > 50 µM
Activity (Leishmania donovani): inactive
EC50 (Plasmodium falciparum [1]): 32.5 µM
IC50 (Falcipain 2): 63.4 µM
EC50 (Plasmodium falciparum [2]): 67.3 µM
Activity [4]: inactive

N#CCC(=O)N/N=C\c1ccc(OCC(=O)Nc2ccc(F)cc2)cc1
Activity (Vero): Non-toxic
IC50 [3]: > 50 µM
Activity (Leishmania donovani): inactive
EC50 (Plasmodium falciparum [1]): 59.3 µM
IC50 (Falcipain 2): 5.7 µM
EC50 (Plasmodium falciparum [2]): 67.2 µM
Activity [4]: inactive

Oc1ccc(Nc2nc(-c3cccnc3)cs2)cc1
Activity (Vero): Non-toxic
IC50 [3]: > 50 µM
IC50 (Leishmania donovani): 11.5 µM
EC50 (Plasmodium falciparum [1]): 52 µM
IC50 (Falcipain 2): 22.5 µM
EC50 (Plasmodium falciparum [2]): 50.1 µM
Activity [4]: inactive

C[C@@H]1[C@H](O)[C@@H](C)/C=C/C=C/C=C/C=C/C=C/C=C/C=C/[C@H](O[C@@H]2O[C@H](C)[C@@H](O)[C@H](N)[C@@H]2O)C[C@@H]2O[C@](O)(C[C@@H](O)C[C@@H](O)[C@H](O)CC[C@@H](O)C[C@@H](O)CC(=O)O[C@H]1C)C[C@H](O)[C@H]2C(=O)O [AMPHOTERICIN B]
IC50 (Leishmania donovani): 0.16 µM

C/C(=N\NS(=O)(=O)c1ccc(C)cc1)c1c(O)c2ccccc2oc1=O
Activity (Vero): Non-toxic
IC50 [3]: 13.9 µM
Activity (Leishmania donovani): inactive
EC50 (Plasmodium falciparum [1]): 63.9 µM
IC50 (Falcipain 2): 3.9 µM
EC50 (Plasmodium falciparum [2]): 63.9 µM
Activity [4]: inactive

O=C(NCc1ccc(/C=c2/sc3n(c2=O)CCN=3)o1)C(=O)Nc1ccccc1
Activity (Vero): Non-toxic
IC50 [3]: 11.8 µM
Activity (Leishmania donovani): inactive
EC50 (Plasmodium falciparum [1]): > 60 µM
IC50 (Falcipain 2): 6.2 µM
EC50 (Plasmodium falciparum [2]): > 60 µM
Activity [4]: inactive

O=C(N/N=C/c1ccc(/C=N/NC(=O)c2ccccc2O)cc1)c1ccccc1O
Activity (Vero): Non-toxic
IC50 [3]: 27.8 µM
Activity (Leishmania donovani): inactive
EC50 (Plasmodium falciparum [1]): 31.1 µM
IC50 (Falcipain 2): 2.2 µM
EC50 (Plasmodium falciparum [2]): 34.8 µM
Activity [4]: inactive

O=C(Nc1cccc(O)c1)c1cccc(S(=O)(=O)Nc2cccc(O)c2)c1
Activity (Vero): Non-toxic
IC50 [3]: > 50 µM
IC50 (Leishmania donovani): 0.3 µM
EC50 (Plasmodium falciparum [1]): 35.1 µM
IC50 (Falcipain 2): > 50 µM
EC50 (Plasmodium falciparum [2]): 37.7 µM
Activity [4]: inactive

Cc1cccc(NC(=O)CCC(=O)N/N=C/c2cc(Cl)ccc2O)c1
Activity (Vero): Non-toxic
IC50 [3]: 5.4 µM
Activity (Leishmania donovani): inactive
EC50 (Plasmodium falciparum [1]): 13.5 µM
IC50 (Falcipain 2): 7.5 µM
EC50 (Plasmodium falciparum [2]): 12.1 µM
Activity [4]: inactive

CCCc1cc(O)nc(SCC(=O)Nc2ccccc2)n1
Activity (Leishmania donovani): inactive
EC50 (Plasmodium falciparum [1]): > 78.4 µM
EC50 (Plasmodium falciparum [2]): > 78.4 µM
Activity [4]: inactive
